Screening results: PubChem, Broad Institute
A selection: hits, their analogues and other compounds. The true share with any hit is near 3%.
S100A4 inh HTS: inhibitors of human S100A4 binding to myosin IIA peptide. inhibition, % at 10.7 µM. S100A4/TAMRA-MyoIIA peptide fluorescence polarization. 360,000 tested, 0.14% active. P26447;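 active means mean inhibition of at least 70% across replicates, with every replicate also reaching that level; inconclusive means mean inhibition reaches 70% but some replicates fall short; inactive means mean inhibition below 70%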
Target sequence (P26447 whole entry, looked up): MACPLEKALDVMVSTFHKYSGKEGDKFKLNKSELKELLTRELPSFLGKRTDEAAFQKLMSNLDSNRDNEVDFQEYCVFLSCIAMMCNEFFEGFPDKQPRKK
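assay system = human S100A4 monomer with TAMRA-labelled myosin IIA peptide | also added = labelled myosin peptide probe, 5 nM | incubation = 5 min between mix addition and reading | control set = DMSO and TFP controls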
Ecoli rRNA inh: inhibitors of bacterial rRNA selective over humanized ribosomes | GFP signal change (wild-type ribosome), % (no concentration beside the values) | 350,000 tested, 1.6% active | E. coli WT GFP vs humanized-ribosome RFP mutants, fluorescence, 24 h; hits give low values; DMSO median 0, no signal -100 | AID 720706;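 active means significant combined selectivity score with lowered wild-type GFP, culture density cut under 30%, mutant RFP and density less affected; inactive means any of these conditions unmet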
SIRT5 block: inhibitors of human sirtuin-5 desuccinylase. Q9NXA8. Purified SirT5, succinyl-peptide AMC, trypsin-coupled fluorescence. inhibition, % at 15 µM. 330,000 tested, 1.1% active; in the data active means inhibition above about 15%; inconclusive means no clear call, values can overlap the other calls
Target sequence (Q9NXA8 whole entry, looked up): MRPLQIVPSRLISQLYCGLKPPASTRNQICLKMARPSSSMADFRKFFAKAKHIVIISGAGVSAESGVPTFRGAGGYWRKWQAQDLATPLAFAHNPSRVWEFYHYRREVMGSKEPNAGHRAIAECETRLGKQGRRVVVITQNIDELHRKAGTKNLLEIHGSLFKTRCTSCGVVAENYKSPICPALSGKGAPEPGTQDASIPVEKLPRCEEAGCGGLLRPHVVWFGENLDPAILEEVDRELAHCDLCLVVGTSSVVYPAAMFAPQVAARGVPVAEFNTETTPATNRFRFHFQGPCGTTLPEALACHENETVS
C2C12 statin: protects C2C12 myotubes from simvastatin toxicity. rescue of ATP level, % at 7.49 µM. 330,000 tested, 0.78% active. ATP luminescence, 48 h; scaled: DMSO 0, geranylgeraniol control 100. AID 602340;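 active means mean ATP rescue above about 67%, or every replicate alone reaching that limit, limit read from the data, passing the limit was not always enough; inconclusive means no clear call, values can overlap the other calls; inactive means mean under the limit and some replicate under it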;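 further: myotubes were challenged with 10 µM simvastatin during compound exposure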
Cneo AK release: causes C. neoformans cell lysis. adenylate kinase release luminescence, 4 h; normalised: neutral wells 0, clomiphene wells 100. lysis activity, % at 15 µM. 360,000 tested, 0.2% active;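 active means mean lysis activity across replicates of at least 80%, whatever share of replicates individually reach that level; inactive means mean lysis activity below 80%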
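Test system: log-phase Cryptococcus neoformans yeast cells; Quantity: yeast cell density of 5 × 10^6 cells/mL; Buffer or medium: YPD; Doses: single compound concentration per well; Timing: 4 h at 37 °C static, read 1 h later; Measured by: AK luminescence; Read-out basis: lysis from increased AK signal; Control set: Clomiphene as positive control.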
PGC1a acetyl inh: PGC1a acetylation modulation, inhibitor mode | AID 651687 | U2OS PGC1a acetylation, AlphaScreen anti-acetyl-lysine; with virally co-expressed GCN5 acetyltransferase | 350,000 tested, 0.17% active | inhibition, % at 15.6 µM;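 active means every replicate shows inhibition of at least 40%; inconclusive means mean inhibition at least 40% but some replicate below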
Numbers stand for hits.

For ONC(=Nc1ccccc1Cl)c1c(F)cccc1F the results were S100A4 inh HTS inactive, Ecoli rRNA inh -37.0 and SIRT5 block inactive.
Fc1ccc(CNC(=S)NCc2ccc(F)cc2)cc1 was read as S100A4 inh HTS inactive, Ecoli rRNA inh -31.1, SIRT5 block inactive, C2C12 statin inactive and PGC1a acetyl inh 87.1.
`COC1OC(c2ccccc2)=C(c2ccc(C(N)=O)cc2)c2ccc(F)cc21` (stereo not drawn) gave S100A4 inh HTS inactive, Ecoli rRNA inh inactive and SIRT5 block 35.5.
`Cc1ccc(-c2cnc3c(c2)C(=O)N([C@@H](C)CO)C[C@H](C)[C@@H](CN(C)C(=O)Cc2ccccc2)O3)cc1` gave S100A4 inh HTS inactive, Ecoli rRNA inh inactive, SIRT5 block inactive, C2C12 statin inactive, Cneo AK release inactive and PGC1a acetyl inh inactive.
Screening O=C(Cn1ncc(Cl)c(Cl)c1=O)Nc1ccc2c(c1)OCO2 returned S100A4 inh HTS inactive, Ecoli rRNA inh inactive, SIRT5 block inactive, C2C12 statin inactive, Cneo AK release inactive and PGC1a acetyl inh inactive.
`NS(=O)(=O)c1ccc(NC(=O)c2ccc(CSc3ccccc3)o2)cc1` gave S100A4 inh HTS inactive, Ecoli rRNA inh inactive, C2C12 statin inactive, Cneo AK release inactive and PGC1a acetyl inh inactive.
O=C1CC(c2cccs2)c2cc3c(cc2N1)OCO3 (stereo not drawn) was read as C2C12 statin 116, Cneo AK release inactive and PGC1a acetyl inh inactive.
`Cc1cccc(NC(=S)N/N=C/c2cccc(O)c2)c1C` gave S100A4 inh HTS inactive, Ecoli rRNA inh -24, SIRT5 block inactive, Cneo AK release inactive and PGC1a acetyl inh inactive.
`CC(NC(=O)C(Cc1ccccc1)n1cccc1)c1ccccc1` (stereo not drawn) gave S100A4 inh HTS inactive, Ecoli rRNA inh inactive, SIRT5 block inactive and PGC1a acetyl inh inactive.
`Cc1onc(-c2c(F)cccc2Cl)c1C(=O)Nc1ccccc1N1CCOCC1` gave S100A4 inh HTS inactive, Ecoli rRNA inh -28.3, SIRT5 block inactive, C2C12 statin inactive and Cneo AK release inactive.
CC(=O)O[C@H]1CC[C@@]2(C)[C@@H](CC[C@H]3[C@@H]4CC[C@H](C(C)O)[C@@]4(C)CC(=O)[C@@H]32)C1 (stereo partly drawn) was read as S100A4 inh HTS inactive, Ecoli rRNA inh inactive, SIRT5 block 23, C2C12 statin inactive, Cneo AK release inactive and PGC1a acetyl inh inactive.
`O=C(Nc1cc(F)ccc1F)N1CC(=O)N2[C@H](CO)[C@@H](c3ccc(C#CC4CCCCC4)cc3)[C@@H]2C1` gave S100A4 inh HTS inactive, Ecoli rRNA inh inactive, SIRT5 block 18.3 and PGC1a acetyl inh inactive.
`C[C@@H]1CCCCO[C@@H](CN(C)C(=O)Nc2ccc3c(c2)OCO3)[C@@H](C)CN([C@H](C)CO)C(=O)c2cc(NC(=O)Nc3ccc4c(c3)OCO4)ccc2O1` gave S100A4 inh HTS inactive, Ecoli rRNA inh inactive, SIRT5 block 17, Cneo AK release inactive and PGC1a acetyl inh inactive.
COc1ccc(-c2noc(=O)n2Cc2ccc(F)cc2Cl)cc1 was read as S100A4 inh HTS inactive, Ecoli rRNA inh inactive, SIRT5 block inactive, C2C12 statin inactive, Cneo AK release inactive and PGC1a acetyl inh inactive.
For C[C@H]1CN([C@@H](C)CO)C(=O)c2cc(NC(=O)CCN3CCOCC3)ccc2O[C@@H]1CN(C)C(=O)Nc1ccc2c(c1)OCO2 the results were S100A4 inh HTS inactive, Ecoli rRNA inh inactive, SIRT5 block inactive, C2C12 statin inactive, Cneo AK release inactive and PGC1a acetyl inh inactive.
`CCCN1[C@@H]2c3ccc(-c4ccc(C(=O)N(C)C)cc4)c(=O)n3C[C@@H]2[C@@H](CO)[C@@H]1C(=O)NCCOC` gave S100A4 inh HTS inactive, Ecoli rRNA inh inactive, SIRT5 block inactive, C2C12 statin inactive and Cneo AK release inactive.
Screening COc1ccc(C2CC(c3cccs3)=NN2S(C)(=O)=O)cc1 (stereo not drawn) returned S100A4 inh HTS inactive, Ecoli rRNA inh inactive, SIRT5 block inactive, C2C12 statin inactive, Cneo AK release inactive and PGC1a acetyl inh inactive.
Screening COC(=O)C[C@@H]1C[C@@H]2c3cc(NC(=O)Nc4ccc(C(F)(F)F)cc4)ccc3O[C@@H]2[C@H](CO)O1 returned S100A4 inh HTS inactive, Ecoli rRNA inh inactive, SIRT5 block inactive, C2C12 statin inactive and Cneo AK release inactive.
`C=CCN1C(=O)c2n[nH]c(COC)c2C1c1ccc2c(c1)OCO2` (stereo not drawn) gave S100A4 inh HTS inactive, Ecoli rRNA inh inactive and SIRT5 block inactive.
`C[C@@H]1CN([C@@H](C)CO)C(=O)c2cc(NC(=O)Nc3ccc4c(c3)OCO4)ccc2O[C@@H]1CN(C)C(=O)Nc1ccccc1` gave Ecoli rRNA inh inactive, C2C12 statin inactive, Cneo AK release inactive and PGC1a acetyl inh inactive.
O=C(c1ccccc1Cl)N1CCNCC1 was read as PGC1a acetyl inh 66.6.
`O=C(c1ccccc1)N1CC2(C1)[C@@H](c1ccccc1)[C@H](CO)N2CC1CC1` gave S100A4 inh HTS inactive, Ecoli rRNA inh inactive, SIRT5 block inactive and PGC1a acetyl inh inactive.
CCSc1nnc(-c2cc(Br)ccc2N=Cc2c(C)[nH]n(-c3ccccc3)c2=O)c(=O)[nH]1 was read as S100A4 inh HTS inactive, Ecoli rRNA inh inactive, SIRT5 block inactive and PGC1a acetyl inh inactive.
Screening CC(C)NC(=O)Nc1ccc2c(c1)C(=O)N([C@H](C)CO)C[C@@H](C)[C@@H](CN(C)Cc1ccc(C(F)(F)F)cc1)OCCCC[C@H](C)O2 returned S100A4 inh HTS inactive, Ecoli rRNA inh inactive, SIRT5 block inactive, Cneo AK release inactive and PGC1a acetyl inh inactive.
CCc1nc(SCC(=O)Nc2nc3c(s2)CCCC3)c2ccccc2n1 was read as C2C12 statin inactive, Cneo AK release inactive and PGC1a acetyl inh inactive.
CS(=O)(=O)N(CC(=O)N/N=C/c1cccs1)c1cccc(Cl)c1Cl was read as C2C12 statin 118.6, Cneo AK release inactive and PGC1a acetyl inh inactive.
O=[N+]([O-])c1ccc(N/N=C/c2ccccc2)c(F)c1 was read as S100A4 inh HTS inactive, Ecoli rRNA inh inactive, SIRT5 block inactive, Cneo AK release inactive and PGC1a acetyl inh inactive.
